From PubChem
Only some compounds are listed: those with a hit (about 4.3% of all), similar ones and a draw of the others.
TAAR1 ag: human TAAR1 agonism | Q96RJ0 | hit rate 0.99% among 360,000 | AID 624467 | CHO RD-HGA16 TAAR1, Fluo-8 calcium fluorescence; vehicle wells 0%, saturating PEA agonist 100% | activation, % at 3 µM;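 active = activation above the mean activation of all test compounds in the run plus 3 SD, cut at about 38% in these data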
Target sequence (Q96RJ0 whole entry, looked up): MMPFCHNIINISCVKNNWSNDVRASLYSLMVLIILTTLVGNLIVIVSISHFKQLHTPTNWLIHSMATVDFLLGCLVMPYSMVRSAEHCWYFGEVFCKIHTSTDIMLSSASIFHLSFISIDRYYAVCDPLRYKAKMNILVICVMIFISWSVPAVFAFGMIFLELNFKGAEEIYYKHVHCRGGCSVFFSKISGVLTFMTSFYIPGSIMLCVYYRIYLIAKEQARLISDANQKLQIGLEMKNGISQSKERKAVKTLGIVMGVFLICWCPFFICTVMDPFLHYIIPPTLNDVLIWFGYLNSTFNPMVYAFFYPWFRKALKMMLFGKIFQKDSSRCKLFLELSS
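Repeats: no replicates (n 1) | Material: CHO-derived RD-HGA16 cells with stable Gα16 and human TAAR1 | Technique: Kinetic Fluo-8 calcium fluorescence | Schedule: 17-24 h seeding, 75 min 37 °C dye, 30 min RT | Evaluation: % activation from peak over basal fluorescence ratio, DMSO-to-PEA scaled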
Beta2AR agonist: agonists of human beta-2 adrenergic receptor inducing internalization; Am2.2-beta2AR cells, FAP receptor internalization, flow cytometry; response, % (no concentration beside the values); hit rate 0.43% among 340,000;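 active = response above a set limit, near 3 SD of response in nonfluorescent compounds, cut at about 42% in these data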
Target sequence (P07550 whole entry, looked up): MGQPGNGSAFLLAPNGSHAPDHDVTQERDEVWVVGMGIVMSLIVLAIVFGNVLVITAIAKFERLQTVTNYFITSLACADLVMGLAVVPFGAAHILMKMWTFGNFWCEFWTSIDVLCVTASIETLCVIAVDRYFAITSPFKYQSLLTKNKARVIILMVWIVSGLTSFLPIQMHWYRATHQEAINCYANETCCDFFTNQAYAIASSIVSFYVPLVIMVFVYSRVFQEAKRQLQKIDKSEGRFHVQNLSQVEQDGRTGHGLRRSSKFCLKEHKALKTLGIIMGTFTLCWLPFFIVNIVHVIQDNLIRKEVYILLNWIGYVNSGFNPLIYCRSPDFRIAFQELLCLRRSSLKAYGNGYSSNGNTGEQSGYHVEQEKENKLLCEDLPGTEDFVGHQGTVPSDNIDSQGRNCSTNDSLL
MC4R antag cAMP: blocks human MC4R cAMP signaling; P32245; MC4R-expressing cells, MTII-stimulated cAMP, LANCE TR-FRET; inhibition, % at 6.5 µM; hit rate 0.48% among 360,000;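 active = inhibition above its plate's cutoff, the mean of tested wells on that plate plus 3 SD, cut at about 29% in these data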
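System: U2OS-MC4R stable cell line; Technique: Eu-cAMP/anti-cAMP TR-FRET, emission 671 nm; Repeats: single well per compound; Also added: Melanotan II; Dosing: one concentration, 6.5 µM nominal; Schedule: 30-min compound, 1-h challenge, 1-h detection, room temperature.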
HTR2A ag: mouse HTR2A agonism via beta-arrestin recruitment. P35363. CHO-K1 mHTR2A beta-arrestin complementation, luminescence; percent of 30 µM serotonin response. activation, % at 7.6 µM. hit rate 0.66% among 360,000. AID 624169;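 active = activation above a run cutoff, the mean activation of all tested compounds plus 3 SD, cut at about 14% in these data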
MC4R barr agon: activates human MC4R beta-arrestin recruitment; activation, % at 8.9 µM; U2OS MC4R beta-arrestin complementation, luminescence; percent of melanotan II response, DMSO zero; hit rate 0.98% among 360,000; AID 540308; P32245;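 active = activation above a per-plate cutoff, the mean activation of sample wells on that plate plus 3 SD, cut at about 8% in these data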
TAAR1 antagonist: antagonists of human TAAR1 | Q96RJ0 | CHO RD-HGA16 TAAR1, Fluo-8 calcium fluorescence, antagonist | inhibition, % at 3 µM | hit rate 1.5% among 360,000 | AID 624466;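 active = inhibition above a per-plate cutoff, the mean inhibition of test compounds on that plate plus 3 SD, cut at about 49% in these data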
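Test system: RD-HGA16 CHO cells with stable hTAAR1 and Gα16 / Probe or stimulus: EC80 β-phenethylamine stimulus / Times: seeding 17-24 h prior, 75-min 37 °C, 30-min RT dye loading / Detection: Fluo-8 calcium-sensitive fluorescence / Read-out basis: % inhibition scaled between DMSO and EC80 PEA controls / Repeats: singlicate, one well per test compound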
TAAR1 ag conf: confirmation of human TAAR1 agonists. shares compounds with TAAR1 ag. CHO RD-HGA16 TAAR1, Fluo-8 calcium fluorescence; scaled: DMSO 0%, maximal phenethylamine 100%. activation, % at 3 µM. hit rate 82% among 2,400;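 active = activation above a cutoff set at the run's mean compound activation plus 3 SD, cut at about 39% in these data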
Ga16 nonsel ag: counter-screen for TAAR1 agonists: nonselective agonists in parental cells. shares compounds with TAAR1 ag. CHO-Ga16 parental, Fluo-8 calcium fluorescence; normalized to maximal ATP response, DMSO zero. activation, % at 3 µM. hit rate 50% among 2,400;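 active = activation above the run cutoff, the mean activation over all tested wells plus 3 SD, cut at about 12% in these data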
TAAR1 desens: TAAR1 response desensitization, agonist counter-screen. inhibition, % at 3 µM. CHO RD-HGA16 hTAAR1, Fluo-8 calcium, beta-PEA response inhibition. shares compounds with TAAR1 ag. hit rate 46% among 2,400. AID 651951;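 active = inhibition above the run cutoff, the mean inhibition of all test compounds plus 3 SD, cut at about 49% in these data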;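 note: beta-PEA stimulus applied at its EC80; loss of beta-PEA calcium signal after compound pretreatment read as receptor desensitization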
Ga16 nonsel ant: nonselective Ga16 antagonist in TAAR1 agonist counter-screen; shares compounds with TAAR1 ag; CHO-Ga16 ATP-induced calcium, Fluo-8 fluorescence; inhibition, % at 3 µM; hit rate 39% among 2,400; AID 651952;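 active = inhibition above the plate's mean compound inhibition plus 3 SD, computed per plate, cut at about 22% in these data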
Large screens that a line does not name were inactive (follow-up assays come after a bar, where shown).

O=C(CNC(=O)c1ccccc1F)N/N=C\C=C\c1ccccc1	TAAR1 ag 42 | TAAR1 ag conf 67 | Ga16 nonsel ag inactive | TAAR1 desens 56 | Ga16 nonsel ant inactive
O=c1c2nnn(-c3ccc(Cl)cc3)c2ncn1Cc1ccccn1	TAAR1 ag 476, TAAR1 antagonist 86 | TAAR1 ag conf inactive | Ga16 nonsel ag inactive | TAAR1 desens inactive | Ga16 nonsel ant inactive
CCOC(=O)c1cncc(C#CCOC(=O)Nc2ccc(OC(F)(F)F)cc2)c1	TAAR1 ag 51, TAAR1 antagonist 73 | TAAR1 ag conf 49 | Ga16 nonsel ag 32 | TAAR1 desens 81 | Ga16 nonsel ant 62
O=[N+]([O-])c1ccn(-c2nc(-c3ccccc3)cc(C(F)(F)F)n2)n1	TAAR1 ag 50 | TAAR1 ag conf inactive | Ga16 nonsel ag inactive | TAAR1 desens inactive | Ga16 nonsel ant inactive
CCOC(=O)c1c(NS(=O)(=O)c2cccc(OC)c2)sc2c1CCC2	TAAR1 ag 54.8 | TAAR1 ag conf 64.2 | Ga16 nonsel ag 53.6 | TAAR1 desens inactive | Ga16 nonsel ant 26.0
C[n+]1c2cc(N)ccc2cc2ccc(N)cc21	TAAR1 ag 82 | TAAR1 ag conf 103 | Ga16 nonsel ag 123 | TAAR1 desens inactive | Ga16 nonsel ant 42
O=C(Cc1nnc(NC(=O)Nc2ccc(F)cc2)s1)Nc1ccccc1	TAAR1 ag 54 | TAAR1 ag conf 65 | Ga16 nonsel ag 13 | TAAR1 desens 68 | Ga16 nonsel ant inactive
O=Cc1[nH]c2ccccc2c1N(C(=O)CCl)c1ccc([N+](=O)[O-])cc1	TAAR1 ag 55.9, TAAR1 antagonist 51.9 | TAAR1 ag conf 69.9 | Ga16 nonsel ag 44.5 | TAAR1 desens 72.7 | Ga16 nonsel ant 53.0
CN(c1ccccc1)S(=O)(=O)c1ccc(C(=O)Nc2ncccc2O)cc1	none
Cc1cc(C)c2c(=O)[nH][nH]c2n1	none
Cc1cc(C)c2c(=O)[nH]c(SCC(=O)NCCc3ccccc3)nc2n1	TAAR1 ag 69.7 | TAAR1 ag conf 70.5 | Ga16 nonsel ag inactive | TAAR1 desens inactive | Ga16 nonsel ant inactive
COc1cccc(CN2C(=O)CCC2(C)C(=O)NCCc2ccc(OC)c(OC)c2)c1 (configuration not stated)	none
Cc1ccccc1N1C(=O)c2sc3nc4c(c(=O)n3c2C1=O)CCC4	none (no result: TAAR1 ag, TAAR1 antagonist)
COc1ccc(S(=O)(=O)n2nc(OC(=O)c3ccccc3)cc2N)cc1	TAAR1 ag 57 | TAAR1 ag conf 51 | Ga16 nonsel ag 13 | TAAR1 desens inactive | Ga16 nonsel ant inactive
O=C(Nc1cccn(Cc2ccccc2)c1=O)NC1CCCCC1	TAAR1 ag 43 | TAAR1 ag conf 77 | Ga16 nonsel ag 40 | TAAR1 desens inactive | Ga16 nonsel ant inactive
CCCS(=O)(=O)NC(=O)C1(C)CCCN(C(=O)c2ccc(F)cc2Cl)C1 (configuration not stated)	none (no result: TAAR1 ag, Beta2AR agonist, TAAR1 antagonist)
OC(COC(c1ccc(F)cc1)c1ccc(F)cc1)CN1CCCC(C(F)(F)F)C1 (configuration not stated)	TAAR1 ag 69.5 | TAAR1 ag conf 79.1 | Ga16 nonsel ag inactive | TAAR1 desens 57.7 | Ga16 nonsel ant inactive
COc1ccc(CCN2CCCC(CN(C)C(=O)c3ccoc3)C2)cc1 (configuration not stated)	none
Oc1ccc(CN2CCc3ccccc3C2)c2cccnc12	TAAR1 ag 81, TAAR1 antagonist 62 | TAAR1 ag conf 77 | Ga16 nonsel ag inactive | TAAR1 desens inactive | Ga16 nonsel ant inactive
Clc1ccc(-c2ccc(-c3nn4c(-c5ccco5)nnc4s3)o2)cc1	none
COc1ccc(-n2nc3c(N4CCC(C(=O)NCC(C)c5ccccc5)CC4)nnc(C)c3c2C)cc1 (configuration not stated)	TAAR1 ag 59 | TAAR1 ag conf 56 | Ga16 nonsel ag inactive | TAAR1 desens inactive | Ga16 nonsel ant inactive
COc1cccc(/C=N/Nc2nc(Nc3ccccc3)nc(-n3nc(C)cc3C)n2)c1O	TAAR1 ag 83.7, TAAR1 antagonist 75.6 | TAAR1 ag conf 49.5 | Ga16 nonsel ag 46.6 | TAAR1 desens 76.2 | Ga16 nonsel ant 62.8
CCOC(=O)c1c(NC(=O)CSc2nnc(C)s2)sc2c1CCC(C)C2 (configuration not stated)	none
CCN(CC)c1ccc(/C=C(\C#N)C(=O)c2ccc(Br)cc2)cc1	TAAR1 ag 214.6, TAAR1 antagonist 90.9 | TAAR1 ag conf 314.9 | Ga16 nonsel ag 325.0 | TAAR1 desens 105.0 | Ga16 nonsel ant 102.6
CCO[C@H]1OC(C(=O)NCc2nc3ccccc3[nH]2)=C[C@@H](c2ccccc2)[C@@H]1CCCO	none
COc1ccc(CN2C(=O)C(CC(=O)NC3CCCCC3)CC(C(=O)N(C)C)=C2C)cc1 (configuration not stated)	none (no result: Beta2AR agonist)
O=C(OCCN1C(=O)c2cccc3c(N4CCOCC4)ccc(c23)C1=O)c1ccccc1Cl	TAAR1 ag 128.4, TAAR1 antagonist 105.0 | TAAR1 ag conf 92.6 | Ga16 nonsel ag 94.5 | TAAR1 desens 94.6 | Ga16 nonsel ant 85.6
CC(=O)c1sc2nc(SCC(=O)NCCc3ccccc3)[nH]c(=O)c2c1C	TAAR1 ag 89.7 | TAAR1 ag conf 96.8 | Ga16 nonsel ag 19.1 | TAAR1 desens 56.3 | Ga16 nonsel ant inactive
O=C(NCc1ccc(Cl)cc1)c1ccc(Cn2cc(C(F)(F)F)ccc2=O)cc1	TAAR1 ag 65.5 | TAAR1 ag conf inactive | Ga16 nonsel ag 24.4 | TAAR1 desens inactive | Ga16 nonsel ant 25.9
O=C(CSc1cn(CCNC(=O)c2c(F)cccc2F)c2ccccc12)NCC1CCCO1 (configuration not stated)	none
O=C(Nc1ccc(Oc2ccc3ccccc3c2)cc1)c1ccco1	none
Nc1ccc(N2CCCC2)c(S(=O)(=O)Nc2cccc(C(F)(F)F)c2)c1	none
BrC(=C\c1ccccc1)/C=N/n1cnnc1	TAAR1 ag 98 | TAAR1 ag conf 38 | Ga16 nonsel ag 37 | TAAR1 desens inactive | Ga16 nonsel ant inactive
CCC(c1nnnn1Cc1ccco1)N(CCc1ccccc1)Cc1cc2cc(C)ccc2[nH]c1=O (configuration not stated)	none (no result: TAAR1 ag, TAAR1 antagonist) | Ga16 nonsel ag inactive | Ga16 nonsel ant inactive
CCCC[C@@H]1CNCCN1CCc1cccc(F)c1	TAAR1 ag 61.9 | TAAR1 ag conf 75.1 | Ga16 nonsel ag inactive | TAAR1 desens inactive | Ga16 nonsel ant inactive
